Measured values reported in ChEMBL document CHEMBL3856209, “Novel pyrazolopyridine derivatives as potential angiogenesis inhibitors: Synthesis, biological evaluation and transcriptome-based mechanistic analysis” (Eur J Med Chem, 2016).
Calls of active or inactive are those of the source. The rule behind the calls is not given here.

Key:
HUVEC [1] = experiment: Effect on KIF20A gene expression in serum-starved HUVEC after 24 hrs by microarray analysis relative to control; format: functional, Homo sapiens
Summary of the method: (§1)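 Confluent, serum-starved HUVEC (pooled from 3–5 donors, passage ≤4) treated with 2 μM compound or vehicle with 2.5% FBS for 6 h or 24 h. Total RNA hybridized to Illumina Human-HT12 arrays. Data were background-corrected, vst-transformed and rsn-normalized. Hits called by moderated paired t-test versus DMSO-treated cells, p < 0.05 and log2 fold change >|0.5|.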

HUVEC [2] = experiment: Inhibition of total protein tyrosine kinase activity in serum-starved HUVEC at 1 to 4 uM after 2 hrs; format: cell-based; conditions: Homo sapiens
HUVEC [3] = experiment: Antimigratory activity in HUVEC at 0.2 to 2 uM after 6 hrs in presence of 5% fetal bovine serum by transwell assay; format: functional, cell-based; conditions: Homo sapiens
Summary of the method: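 Serum-starved confluent HUVEC pre-treated overnight with compound or vehicle in 5% FBS medium. Then placed in the upper chamber of 8 µm-pore Transwells (6×10^4 cells/well) and allowed to migrate 6 h toward 5% FBS or starvation medium. Migrated cells fixed, H&E stained, and counted in five fields/well; expressed as % of control; replicates from two independent experiments.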

Mus musculus [4] = experiment: Toxicity in C57BL/6 mouse allografted with mouse LLC cells at 0.05 to 0.2 mg/kg, ip administered thrice a week for 2 weeks starting 24 hrs before tumor implantation by clinical test; format: organism-based; conditions: in vivo
Summary of the method: (§2)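 Male C57BL/6 mice, 6–8 weeks old, in groups of 5–6, received 5×10^5 LLC cells sc in the right flank. Compound (0.05–0.2 mg/kg) or DMSO vehicle was given ip thrice weekly for 2 weeks, starting 24 h before implantation. Mice were weighed and examined clinically every other day. At end-point, kidney, lung, spleen, liver and heart sections were H&E-stained and examined microscopically.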

HUVEC [5] = experiment: Inhibition of VEGF-165-induced HUVEC chemotactic migration at 0.2 to 2 uM after 6 hrs by transwell assay; format: functional, cell-based; conditions: Homo sapiens
Summary of the method: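 Serum-starved HUVEC were pre-treated overnight with compound or vehicle in 5% FBS medium. Cells were then seeded at 6×10^4 per upper Transwell chamber (8 µm pores) and migrated for 6 h toward VEGF-165 (50 ng/mL) or starvation medium. Migrated cells were ethanol-fixed, stained with H&E and counted in five fields per well. Results are % of control from at least two independent experiments.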

[6] = molecular target: Vascular endothelial growth factor receptor 2 (Homo sapiens) (UniProt P35968); experiment: Inhibition of VEGF-165-induced VEGFR2 autophosphorylation at Tyr1175 in serum-starved HUVEC at 2 uM preincubated for 2 hrs followed by VEGF-165 induction measured after 5 mins by Western blot analysis; format: cell-based
Summary of the method: (§3)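 Serum-starved HUVEC were given 2 µM compound or vehicle for 2 h, then VEGF-165 (50 ng/mL) or PBS for 5 min. Lysates with equal protein were run on SDS-PAGE and immunoblotted for phospho-VEGFR2 (Tyr951, 996, 1056, 1175), p-AKT Ser473, p-ERK1/2 and the total proteins. Detection was by ECL with densitometry. Phospho signals were normalized to total protein, n = 3.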

[7] = Antiproliferative activity against human EAhy926 cells assessed as decrease in cell viability after 24 to 48 hrs in presence of 2.5% fetal bovine serum by MTT assay; format: functional, cell-based; conditions: EA.hy 926
Summary of the method: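 EA.hy926 in DMEM with 2.5% FBS exposed 48 h to serial 1:2 compound dilutions spanning 0.125–50 μM. Viable cells measured by MTT (0.5 mg/mL, 4 h, A595/630 nm). IC50 (mean ± SEM) fitted by non-linear regression from eight or more points.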

Lewis lung carcinoma = experiment: Antiangiogenic activity in mouse LLC cells allografted in C57BL/6 mouse assessed as decrease of microvessel density in tumor at 0.2 mg/kg, ip administered thrice a week for 2 weeks starting 24 hrs before tumor implantation measured post last dose by IHC analysis; format: functional, organism-based
Summary of the method: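 Male 6–8 week C57BL/6 mice (groups of 5–6) inoculated sc in the right flank with 5×10^5 LLC cells. Compound (0.2 mg/kg) or DMSO vehicle given ip thrice weekly for 2 weeks, starting 24 h before implantation. Tumors measured by caliper every other day. At end-point, anti-CD31 IHC (1:100) of tumor sections, with immunoreactive cells counted in six high-power fields.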

EA.hy 926 = experiment: Antiproliferative activity against human EAhy926 cells assessed as decrease in cell viability at 0.2 to 2 uM after 24 to 48 hrs in presence of 2.5% fetal bovine serum by MTT assay; format: functional, cell-based
Summary of the method: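 EA.hy926 seeded at 4×10^3/well, adhered 24 h, and starved 4 h in 0.25% BSA medium. Then treated with compound or 0.1% v/v DMSO in medium with 2.5% FBS for 48 h. MTT 0.5 mg/mL for 4 h, A595 with 630 nm correction, cell number from a standard curve. Expressed as % of DMSO control; replicates from two independent experiments.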

[8] = Effect on total VEGFR2 levels in VEGF-165-induced serum-starved HUVEC at 2 uM preincubated for 2 hrs followed by VEGF-165 induction measured after 5 mins by Western blot analysis; format: cell-based; conditions: human; summary of the method: as §3
HUVEC [9] = experiment: Antiangiogenic activity in HUVEC assessed as inhibition of VEGF-165-induced tube formation at 0.2 to 2 uM after 24 hrs by matrigel assay; format: functional, cell-based; conditions: Homo sapiens
Summary of the method: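 HUVEC seeded at 2×10^4 cells/well on growth factor-reduced Matrigel after pre-starvation, then given compound or vehicle (up to 0.1% v/v DMSO), with or without VEGF-165, for 24 h. Fixed in ice-cold ethanol and stained with haematoxylin-eosin. Tube-like structures counted in at least 5 fields/well and expressed as % of vehicle control; replicates from two independent experiments.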

HUVEC [10] = experiment: Effect on RNU1-3 gene expression in serum-starved HUVEC after 24 hrs by microarray analysis relative to control; format: functional, Homo sapiens
Summary of the method: (§4)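 Serum-starved confluent HUVEC (pooled from 3–5 donors, passage ≤4) were treated with 2 μM compound or vehicle in 2.5% FBS for 6 h or 24 h, and total RNA was isolated. Hybridization was on Illumina Human-HT12. Data were processed with bgAdjust, vst and rsn normalization. Changes versus DMSO were called by moderated paired t-test at p < 0.05 and |log2 fold change| > 0.5.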

HUVEC [11] = experiment: Effect on GNG12 gene expression in serum-starved HUVEC after 24 hrs by microarray analysis relative to control; format: functional, Homo sapiens; summary of the method: as §1
[12] = molecular target: Vascular endothelial growth factor receptor 2 (Homo sapiens) (UniProt P35968); experiment: Inhibition of VEGF-165-induced VEGFR2 autophosphorylation in serum-starved HUVEC assessed as decrease in ERK1/2 phosphorylation at 2 uM preincubated for 2 hrs followed by VEGF-165 induction measured after 5 mins by Western blot analysis; format: cell-based; summary of the method: as §3
[13] = molecular target: Vascular endothelial growth factor receptor 2 (Homo sapiens) (UniProt P35968); experiment: Inhibition of VEGF-165-induced VEGFR2 autophosphorylation in serum-starved HUVEC assessed as decrease in AKT phosphorylation at 2 uM preincubated for 2 hrs followed by VEGF-165 induction measured after 5 mins by Western blot analysis; format: cell-based; summary of the method: as §3
Mus musculus [14] = experiment: Toxicity in C57BL/6 mouse allografted with mouse LLC cells assessed as effect on vital organs at 0.05 to 0.2 mg/kg, ip administered thrice a week for 2 weeks starting 24 hrs before tumor implantation by haematoxylin-eosin staining-based microscopic analysis; format: organism-based; conditions: in vivo; summary of the method: as §2
HUVEC [15] = experiment: Effect on RNA28S5 gene expression in serum-starved HUVEC after 6 hrs by microarray analysis relative to control; format: functional, Homo sapiens; summary of the method: as §4

Chain of Vascular endothelial growth factor receptor 2 (Homo sapiens) (P35968 whole entry): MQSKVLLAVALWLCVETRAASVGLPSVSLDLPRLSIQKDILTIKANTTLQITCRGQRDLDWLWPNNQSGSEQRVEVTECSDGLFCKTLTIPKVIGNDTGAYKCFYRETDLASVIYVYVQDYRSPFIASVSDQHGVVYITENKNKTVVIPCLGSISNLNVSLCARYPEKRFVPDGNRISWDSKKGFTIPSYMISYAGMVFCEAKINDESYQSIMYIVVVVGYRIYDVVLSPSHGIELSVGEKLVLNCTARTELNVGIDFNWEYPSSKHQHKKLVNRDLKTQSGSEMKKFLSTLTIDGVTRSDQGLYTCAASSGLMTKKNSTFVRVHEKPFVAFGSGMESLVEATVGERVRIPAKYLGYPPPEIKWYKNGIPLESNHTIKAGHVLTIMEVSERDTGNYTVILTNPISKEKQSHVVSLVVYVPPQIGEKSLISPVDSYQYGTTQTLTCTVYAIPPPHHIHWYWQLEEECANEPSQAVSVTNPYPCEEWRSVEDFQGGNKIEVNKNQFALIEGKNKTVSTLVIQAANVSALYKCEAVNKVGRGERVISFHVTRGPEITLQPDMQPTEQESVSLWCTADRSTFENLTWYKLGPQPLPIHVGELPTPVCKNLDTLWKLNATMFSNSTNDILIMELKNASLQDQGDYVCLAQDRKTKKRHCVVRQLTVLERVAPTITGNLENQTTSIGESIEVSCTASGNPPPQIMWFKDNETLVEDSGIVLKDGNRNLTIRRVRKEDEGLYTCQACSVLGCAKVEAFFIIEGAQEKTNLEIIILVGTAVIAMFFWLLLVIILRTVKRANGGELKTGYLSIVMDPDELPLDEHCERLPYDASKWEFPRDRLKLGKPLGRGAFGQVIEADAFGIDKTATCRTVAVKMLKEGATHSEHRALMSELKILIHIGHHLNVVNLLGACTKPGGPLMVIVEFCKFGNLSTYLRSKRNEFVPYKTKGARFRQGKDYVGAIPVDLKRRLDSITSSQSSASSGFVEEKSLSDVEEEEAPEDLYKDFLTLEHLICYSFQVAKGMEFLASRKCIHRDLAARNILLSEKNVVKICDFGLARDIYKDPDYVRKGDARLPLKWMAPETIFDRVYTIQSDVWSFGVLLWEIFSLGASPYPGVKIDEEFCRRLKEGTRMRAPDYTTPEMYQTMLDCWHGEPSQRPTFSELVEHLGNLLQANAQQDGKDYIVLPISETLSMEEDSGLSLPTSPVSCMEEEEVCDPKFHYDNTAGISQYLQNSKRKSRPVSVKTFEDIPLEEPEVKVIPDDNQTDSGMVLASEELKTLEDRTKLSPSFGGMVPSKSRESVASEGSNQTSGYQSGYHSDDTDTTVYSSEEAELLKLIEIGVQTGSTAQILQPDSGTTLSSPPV

inhibition (HUVEC [2]) | inhibition [6] | inhibition [12] | inhibition [13] | SMILES | log2FC (HUVEC [1]) | Activity (HUVEC [3]) | Activity (Mus musculus [4]) | inhibition (HUVEC [5]) | IC50 [7] | Activity (Lewis lung carcinoma) | Activity (EA.hy 926) | Activity [8] | inhibition (HUVEC [9]) | log2FC (HUVEC [10]) | log2FC (HUVEC [11]) | Activity (Mus musculus [14]) | log2FC (HUVEC [15])
Active | Active | Active | Active | COc1ccc(Cn2nc(-c3ccccc3)c3cc(Cl)nc(N4CCNCC4)c32)cc1 | -0.5549 | Active | Non-Toxic | Active | 4.3 µM | Active | Active | Non-Toxic | Active | -0.1906 | 0.2465 | Non-Toxic | -0.7662
Active | Active | Active | Active | COc1ccc(Cn2nc(-c3ccccc3)c3cc(Nc4ccc(N5CCN(C)CC5)cc4)nc(N4CCNCC4)c32)cc1 | -0.5596 | Active | Non-Toxic | Active | 12 µM | Active | Active | Non-Toxic | Active | 0.1133 | 0.1458 | Non-Toxic | -0.6261
Active | Active | Active | Active | COc1ccc(Cn2nc(-c3ccccc3)c3cc(Nc4ccc(N5CCN(C)CC5)cc4)nc(N4CCN(C)CC4)c32)cc1 | -0.9386 | Active | Non-Toxic | Active | 7.2 µM | Active | Active | Non-Toxic | Active | 0.1009 | 0.1566 | Non-Toxic | -1.164
